Cl transport mod – modulates chloride dependent transport by human KCC2; KCC2 cells, thallium flux FluoZin-2 fluorescence; 190,000 compounds, 2.2% hits; B-score of Tl+ flux slope (higher = more flux/activation; lower = inhibition) at 10 µM; AID 1456;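 active = thallium flux slope and its plate-corrected score both differing from the plate sample mean at a set confidence after two filtering rounds, in either direction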;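 note: slope of fluorescence scaled to starting intensity during 10 to 20 s after thallium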
Autophagy mod – alters autophagy in cells. MEF GFP-LC3 puncta imaging; test concentration mostly 10 µM. calls only at 10 µM (by protocol). 190,000 compounds, 0.98% hits;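 active = percentage of spot-positive cells more than 3 SD above its plate mean, without a fluorescence outlier flag or 80% toxicity; inconclusive = no clear call, values can overlap the other calls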;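 note: spot-positive cell cutoff set from DMSO-treated cells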
ROMK mod – modulators of human ROMK potassium channel | Tet-inducible ROMK, thallium flux fluorescence; actives lie on both sides | B-score at 10 µM | AID 1918 | 130,000 compounds, 2% hits | P48048;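 active = signal ratio slope over the read window, or its plate-corrected B-score, at least 3 SD from the plate mean, either direction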;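 note: B-score of the F/F0 ratio slope over 7 to 12 s after thallium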
Target sequence (P48048 whole entry, looked up): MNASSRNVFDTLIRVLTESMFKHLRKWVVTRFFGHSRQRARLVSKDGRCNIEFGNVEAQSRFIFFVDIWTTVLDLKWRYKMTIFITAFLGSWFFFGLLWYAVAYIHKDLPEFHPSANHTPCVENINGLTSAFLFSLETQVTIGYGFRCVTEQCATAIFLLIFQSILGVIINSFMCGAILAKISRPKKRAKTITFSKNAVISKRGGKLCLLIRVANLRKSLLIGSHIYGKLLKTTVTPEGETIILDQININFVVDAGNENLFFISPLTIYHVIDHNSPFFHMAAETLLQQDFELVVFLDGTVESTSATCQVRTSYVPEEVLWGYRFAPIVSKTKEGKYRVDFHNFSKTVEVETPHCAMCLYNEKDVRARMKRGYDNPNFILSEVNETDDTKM
Dynein cargo inh – dynein cargo transport inhibition; AID 1381; 3617.4 mouse cells, GR-EGFP nuclear translocation imaging; test concentration mostly 20 µM; stimulated with dexamethasone, 1 µM; active compounds read low; 220,000 compounds, 0.47% hits; z-score, hits read low;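 active = plate z-score of nuclear minus cytoplasmic receptor signal below a set negative limit, without overly bright fluorescence or cell loss, cut at about -3.5 in these data, passing the limit was not always enough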;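 note: z-score of nuclear minus cytoplasmic ring GR-EGFP intensity difference per well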
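Buffer or medium: tet-free, stripped-serum medium; Also added: dexamethasone, 1.0 µM final; Technique: high-content fluorescence imaging after fixation; Times: 48 h induction, 1 h compound, 30 min dex at 37 °C; Read-out: per-cell GR-EGFP intensity, nucleus versus surrounding cytoplasmic ring, well-averaged.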
Redox H2O2 prof – compounds producing H2O2 with reducing agent – biochemical, NIH compound library profiling, artefact control for MLSCN library redox annotation, primary screen. DTT-dependent redox cycling H2O2, phenol red/HRP absorbance; 100% = 100 µM peroxide control, 0% = buffer. AID 878. 200,000 compounds, 0.03% hits. activation, % at 10 µM;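 active = activation of at least 50% relative to the plate's high and low controls in the primary single-dose screen; inactive = activation below 50%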;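 note: compound incubated with DTT at 0.8 mM final as the reducing agent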
KCC2 secondary – KCC2 (human) modulation, secondary assay; shares compounds with Cl transport mod; HEK293-KCC2, thallium flux, FluoZin2 fluorescence; active compounds read high; normalised thallium flux (F/F0 slope) at 10 µM; 3,700 compounds, 15% hits;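 active = thallium flux slope above the same plate's solvent-only control mean plus 3 SD; inconclusive = the two replicate wells disagree; inactive = no significant difference from solvent-only control wells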
KCC2 bumet counter – thallium flux despite bumetanide block in KCC2 cells, secondary assay 3; shares compounds with Cl transport mod; HEK293-KCC2 + bumetanide/ouabain, thallium flux FluoZin2; active compounds read high; normalized thallium flux at 10 µM; 3,700 compounds, 49% hits; AID 1714;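 active = thallium entry rate above the same plate's blocked-transporter control wells by more than 3 SD; inconclusive = the two repeat wells disagree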;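 note: raw slope of fluorescence over initial fluorescence between 10 and 20 s after thallium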
KCC2 secondary2 – KCC2 (human) modulation, second secondary assay. shares compounds with Cl transport mod. HEK293-KCC2, thallium flux FluoZin2 fluorescence; actives lie on both sides; F/F0 rise rate, 10–20 s post-thallium. normalized thallium flux at 10 µM. 3,700 compounds, 23% hits;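 active = thallium flux slope more than 3 SD above or below the plate's solvent-only control mean, mostly below; inconclusive = the two repeat wells disagreed; inactive = no significant shift from solvent-only controls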;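 note: raw slope with 0.1% DMSO as baseline and bumetanide as block control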
HEK293 Tl flux – acts in parental HEK cells, KCC2 counter-screen | shares compounds with Cl transport mod | thallium flux rate (normalised fluorescence) at 10 µM | HEK293 parental cells, thallium flux FluoZin2, ouabain; baseline-ratio fluorescence slope, 10–20 s after thallium | 3,700 compounds, 46% hits | AID 1716;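 active = thallium flux rate significantly above the same plate's solvent-only control wells, beyond their mean plus 3 SD; inconclusive = the two replicate wells gave conflicting results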
KCC2 ouabain – modulates human KCC2 on retest with ouabain; HEK293-KCC2, thallium flux FluoZin2 fluorescence; bidirectional: low = inhibitor, high = activator; raw Tl+ flux slope (below DMSO = inhibition, above = activation) at 10 µM; 3,700 compounds, 48% hits; shares compounds with Cl transport mod;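 active = thallium flux slope beyond 3 SD from same-plate DMSO control mean in most replicates, usually higher, sometimes lower; inconclusive = repeat tests gave conflicting results; inactive = no significant difference from controls in most replicates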;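 note: slope of initial-normalized fluorescence between seconds 10 and 20 after thallium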
HEK counter2 – parental HEK flux effect, counter-screen 2; shares compounds with Cl transport mod; HEK293 parental, thallium flux FluoZin-2 fluorescence slope; thallium flux slope at 10 µM; 3,700 compounds, 33% hits; AID 1718;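 active = thallium flux slope above the same plate's solvent-control mean plus 3 SD in both duplicate wells; inconclusive = duplicate wells that disagreed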;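 note: run without ouabain in cells lacking the KCC2 cotransporter; slope of fluorescence scaled to its starting value between 10 and 20 s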
Starred values were filed as active, the others as inactive; i = inactive; u = inconclusive; x = not tested or not shown. Most compounds without a hit are left out; they make up all but 4.1% or so of the library.

SMILES | Cl transport mod | Autophagy mod | ROMK mod | Dynein cargo inh | Redox H2O2 prof | KCC2 secondary | KCC2 bumet counter | KCC2 secondary2 | HEK293 Tl flux | KCC2 ouabain | HEK counter2
Cn1c(=O)c2c(ncn2Cc2nnc(N)s2)n(C)c1=O | -0.58 | i | 0.76 | 0.59 | -1 | x | x | x | x | x | x
O=C(O)CC(NC(=O)Cc1ccc(Cl)cc1)c1ccco1 (stereo unspecified) | -3.4* | i | 0.22 | -0.69 | 1 | 0.018 | 0.0042 | 0.031 | 0.0077 | 0.016 | 0.011
CCCC(Oc1ccc(Br)cc1)c1nc2c3cc(OC)c(OC)cc3nc(=S)n2[nH]1 (stereo unspecified) | -2.9 | i | -0.022 | -0.22 | 0 | x | x | x | x | x | x
CC(=O)Nc1nnc(CCS(=O)(=O)c2ccc(C)c(C)c2)s1 | 0.89 | i | 1 | 0.8 | 0 | x | x | x | x | x | x
O=C(NCC1CCCO1)C(Cc1ccccc1)N1C(=O)C2C3C=CC(C4CC34)C2C1=O (stereo unspecified) | 0.99 | i | -0.12 | -0.27 | 0 | x | x | x | x | x | x
CC(C)(C)c1ccc(C(=O)CC(=O)c2cc(Cl)ccc2O)cc1 | 4.4* | i | 0.018 | -0.43 | 0 | 0.0055 | 0.018* | 0.035 | 0.023* | 0.025* | 0.017*
COc1ccc(-c2nnc(-c3ccc(OCC(C)C)cc3)o2)cc1 | -5.5* | i | x | -1.3 | 3 | 0.016 | 0.0051 | 0.029 | 0.0077 | 0.017 | 0.01
O=C(CN1C(=O)C2C3C=CC(C3)C2C1=O)NCCN1CCCc2ccccc21 (stereo unspecified) | 4.5* | i | x | -0.68 | -1 | 0.0076 | 0.006 | 0.031 | 0.0069 | 0.021 | 0.0096
CCOc1cc(/C=N/Nc2nc(-c3cccc(S(=O)(=O)N4CCCC4)c3)cs2)ccc1O | 1.1 | i | 0.3 | -0.95 | 0 | x | x | x | x | x | x
CC(=O)Nc1ccc(SC[C@H](CC(C)C)N2CCN(CCc3ccccc3)CCC2=O)cc1 | -3.8* | x | x | 0.49 | x | 0.0096 | 0.0057 | 0.033 | 0.0069 | 0.019 | 0.011
CC(NC(=O)COC(=O)CC(c1ccccc1)c1ccccc1)c1ccccc1 (stereo unspecified) | -4.7* | i | x | 0.025 | 0 | 0.008 | 0.0037 | 0.027 | 0.0053* | 0.018 | u
Cn1c(=O)c2c(nc(NN=C3CCCC3)n2C)n(C)c1=O | 0.16 | x | 0.55 | 0.33 | x | x | x | x | x | x | x
C=CCn1c(O)c(N=NC(=S)Nc2ccccc2F)c2cc(S(=O)(=O)N3CCOCC3)ccc21 | 64* | i | -0.14 | -0.6 | -1 | 0.018* | 0.05* | 0.038 | 0.056* | 0.049* | 0.02*
Cc1cc(Cl)c(S(=O)(=O)Nc2ccon2)cc1OCC(=O)NC1CCCCC1 | x | i | x | -0.41 | 0 | x | x | x | x | x | x
COc1ccc(C(=O)NC(=S)N2CCCCC2)cc1[N+](=O)[O-] | 6.8* | i | x | 0.48 | x | 0.012 | 0.021* | 0.035 | 0.012* | 0.026 | u
CC(=O)Nc1sc(N/N=C/c2ccc(O)cc2)nc1-c1ccc(C)cc1 | -0.49 | x | x | -0.9 | x | x | x | x | x | x | x
COc1cc2c(cc1Cl)C(=O)C(F)(c1ccccc1)C(=O)N2 (stereo unspecified) | -0.27 | x | x | 0.23 | x | x | x | x | x | x | x
O=C(NNC(=S)NC(=O)c1ccco1)c1ccc(F)cc1 | 60* | x | x | 0.19 | x | 0.026* | 0.063* | u | 0.035* | 0.043* | 0.019*
O=Cc1ccc(OC2OCCOC2Oc2ccc(C=O)cc2)cc1 (stereo unspecified) | -0.083 | i | 0.31 | -0.091 | 0 | x | x | x | x | x | x
COc1cc2c(cc1NC(=O)c1cc(-c3ccccn3)nc3ccccc13)oc1ccccc12 | -0.17 | i | x | 0.56 | 0 | x | x | x | x | x | x
O=C(Cn1cnc2scc(-c3ccc(F)cc3)c2c1=O)N1CCOCC1 | 0.097 | i | 1.1 | 3.4 | 0 | x | x | x | x | x | x
O=C(Nc1cccc(F)c1)NC1CCN(Cc2ccccc2)CC1 | 0.012 | i | -2 | 0.14 | 1 | x | x | x | x | x | x
NC(N)=N/N=C/c1cccc(Cl)c1Cl | x | i | -0.25 | -0.44 | -1 | x | x | x | x | x | x
O=C(NC(=S)Nc1ccc(CN2CCOCC2)cc1)c1ccc(-c2ccc(Cl)cc2)o1 | 1.9 | x | x | 0.034 | x | x | x | x | x | x | x
CCOC(=O)c1c(C)[nH]c(C)c1C(=O)CSc1nc2ccccc2c(=O)n1-c1ccc(CC)cc1 | 4* | i | 0.91 | -0.01 | 2 | 0.0099 | 0.015* | 0.034 | u | 0.024 | u
SMILES | Cl transport mod | Autophagy mod | ROMK mod | Dynein cargo inh | Redox H2O2 prof | KCC2 secondary | KCC2 bumet counter | KCC2 secondary2 | HEK293 Tl flux | KCC2 ouabain | HEK counter2
CN(C)C(=S)Nc1nc2ccccc2s1 | 69* | i | -1.4 | 0.94 | -1 | 0.017* | 0.089* | 0.034 | 0.032* | 0.059* | 0.017*
S=C(Nc1ccccc1)c1nc2ccccc2s1 | 9.7* | i | -0.27 | 2.1 | 0 | 0.0069 | 0.013* | 0.032 | 0.013* | u | 0.014*
Cc1cc2ccccn2c1C(=S)NC(=O)c1ccccc1 | 66* | i | 2.1 | -0.48 | 0 | 0.02* | 0.14* | 0.1* | 0.12* | 0.12* | 0.11*
O=C(NCCOc1ccc(F)cc1)c1ccccc1SCc1ccccc1 | -5.4* | i | x | -0.39 | 0 | 0.0051 | u | 0.019* | 0.0059* | 0.012* | 0.0089
Cn1cc(C(=O)C(=O)N2CCCc3ccccc32)c2ccccc21 | -4.4* | i | 1.5 | -0.23 | 0 | 0.017 | 0.0051 | 0.024* | 0.0066 | 0.013 | 0.0094
O=C(Cc1ccccc1)c1c[nH]c(C(=O)NC2CCCC2)c1 | -0.18 | i | 0.27 | 1.7 | 0 | x | x | x | x | x | x
CNC(=S)N/N=C/c1c(Cl)cccc1Cl | 5.4* | i | -0.09 | 1.7 | 0 | 0.0067 | 0.014* | 0.03 | 0.016* | 0.023 | 0.013*
CC(C)C(CCNC(=O)CN1C(=O)c2ccccc2C1=O)c1ccco1 (stereo unspecified) | 1.6 | i | -0.87 | -0.35 | 0 | x | x | x | x | x | x
CC1CCCN(C(=O)CSCC(=O)Nc2nc(-c3cccs3)cs2)C1 (stereo unspecified) | x | i | x | -0.24 | 12 | x | x | x | x | x | x
O=C(NC(=S)Nc1ccccc1)c1ccc(Br)o1 | 111* | i | x | -0.2 | -1 | 0.046* | 0.19* | 0.062* | 0.1* | 0.13* | 0.036*
Cc1ccc(S(=O)(=O)N2CCC(C(=O)NCc3ccccc3Cl)CC2)cc1 | -2.9* | i | -1.4 | 0.84 | 0 | 0.0052 | 0.0045 | 0.028 | 0.0071 | 0.015* | 0.011
